Screens: PubChem, several laboratories
The entries come from a sample that favours hits as a whole.
UPR XBP1 act: adaptive UPR (XBP1) activation; 330,000 compounds, 0.33% hits; activation, % at 20 µM; CHO-XBP1 luciferase reporter, IRE1-XBP1 UPR activation, luminescence; percent of tunicamycin response, DMSO as zero;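 active = versus positive control, 20 µM dose yields 30% or more activation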;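 also: 100% = tunicamycin at 10 µg/mL and 0% = DMSO only wells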
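Material – CHO cell line with stable XBP1 luciferase reporter · Buffer or medium – F12 plus 10% FBS · Compound – single point, 20 µM final compound, 1% DMSO · Schedule – 16-18 h cell attachment at 37 °C, then 6 h compound exposure · Signal – Steady-Glo luminescence read · Benchmarks – high control tunicamycin 10 µg/mL final, low control DMSO vehicle only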
Fh CTSL1 inh: counter-screen for PFM18AAP inhibitors: inhibitors of F. hepatica cathepsin L1; inhibition, % at 5.96 µM; recombinant F. hepatica cathepsin L1, Z-Leu-Arg-MCA fluorescence; 300,000 compounds, 0.49% hits;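 active = inhibition above the mean of all tested compounds plus 3 SD, set per screening campaign, cut at about 17% in these data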;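 also: 0% = plate median of test compound wells and 100% = 1 µM Z-Phe-Ala-diazomethylketone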
CHOP inhibitor: CHOP inhibition in unfolded protein response; inhibition, % at 10 µM; CHO-K1 CHOP-promoter luciferase, tunicamycin-induced, 15-18 h; 220,000 compounds, 3.8% hits; AID 2732;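 active = compounds that reduced the stress-induced luciferase reporter signal by more than about 70% of percent inhibition, limit read from the data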;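 also: 0% = tunicamycin plus vehicle and 100% = wells without tunicamycin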
UPR CHOP act: apoptotic UPR (CHOP) activation | CHO-CHOP luciferase reporter, luminescence; percent of tunicamycin response over DMSO baseline | activation, % at 10 µM | 330,000 compounds, 0.34% hits | AID 449763;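 active = at 10 µM dose, activation of 40% or more, normalized to positive control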;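 also: 100% = tunicamycin at 10 µg/mL and 0% = DMSO alone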
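System: CHO CHOP reporter cells. Amount: 500 cells per well. Buffer or medium: F12 medium, 10% FBS. Compound dosing: one dose, 10 µM in 0.5% DMSO. Incubation: 6 h compound exposure at 37 °C after overnight seeding. Technique: Steady-Glo luciferase luminescence. Benchmarks: tunicamycin and DMSO controls.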
UCH37 inh: inhibitors of human deubiquitinating enzyme UCH37 | 330,000 compounds, 0.33% hits | inhibition, % (concentration not given with the values) | AID 588478 | purified proteasome/UCH37, Ub-AMC cleavage fluorescence;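 active = mean inhibition over replicate wells above about 20%, limit read from the data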;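 also: 0% = compound-free wells with enzyme and 100% = wells lacking proteasome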
Target sequence (Q9Y5K5 whole entry, looked up): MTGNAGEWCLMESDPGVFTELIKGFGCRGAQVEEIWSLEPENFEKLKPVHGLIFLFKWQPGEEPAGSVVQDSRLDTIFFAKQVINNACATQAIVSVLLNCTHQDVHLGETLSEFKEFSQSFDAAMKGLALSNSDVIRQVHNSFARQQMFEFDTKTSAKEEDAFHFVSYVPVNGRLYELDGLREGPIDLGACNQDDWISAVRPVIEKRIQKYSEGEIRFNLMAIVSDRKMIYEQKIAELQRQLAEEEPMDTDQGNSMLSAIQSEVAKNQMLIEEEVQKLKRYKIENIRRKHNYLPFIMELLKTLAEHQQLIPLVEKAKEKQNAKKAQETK
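System: Proteasome-associated human UCH37 deubiquitinase; Input: 0.15 nM proteasome in added enzyme buffer; Also added: Ub-AMC substrate from 1 µM stock; Incubation: 30 min compound-proteasome preincubation then 25 min substrate reaction, room temperature; Detection: fluorescence, ex 355 nm, em 460 nm; Read-out: % inhibition of Ub-AMC cleavage fluorescence; Benchmarks: no-proteasome and no-compound wells.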
* marks the source's active call; other numbers are inactive results; i = inactive; / = no result given; ! = not active in a repeat.

SMILES | UPR XBP1 act | Fh CTSL1 inh | CHOP inhibitor | UPR CHOP act | UCH37 inh
CCCCNC(=S)N(C)/N=C/c1c(F)c(F)c(F)c(F)c1F | -0.6 | 7.1 | 21.9 | -0.9 | /
COc1cc(C=NNC(=O)C(C)Nc2n[nH]c(=O)[nH]c2=O)ccc1O (stereo not drawn) | / | / | / | / | 1.8
COc1ccccc1-n1cnc(N)c1C(=O)c1ccccc1 | -2.6 | 18.8* | / | -2.1 | 2.3
O=C1CC(c2ccc3c(c2)OCO3)CN1 (stereo not drawn) | 5.4 | 2.1 | -10.1 | -1.5 | 27.1*
CC1=CCC(C(=O)O)(C(=O)NN=Cc2cccs2)C(c2ccc([N+](=O)[O-])cc2)C1 (stereo not drawn) | / | / | / | / | 3.1
CCN1C(=O)C(CC(=O)Nc2ccc(F)cc2)N(CCc2ccc(OC)cc2)C1=S (stereo not drawn) | -2.0 | 0.1 | 93.2* | -1.1 | /
COc1ccc(C2CC(c3cccs3)=NN2C(=O)CCl)cc1OC (stereo not drawn) | -8.5 | 58.3* | / | -8.0 | /
O=C(/C=C/c1ccco1)NCc1ccccn1 | -2.1 | 16.7* | -0.2 | 0.1 | 4.4
Cn1cc(C(c2ccccn2)c2cn(C)c3ccccc23)c2ccccc21 | -0.1 | 0.3 | 77.6* | -0.5 | 8.4
CON=C/C(C#N)=C/c1ccc(OC)c(OC)c1 | / | / | / | / | 11.4
CC(=O)Nc1ccc(C=NNC(=O)c2cccs2)cc1 | / | / | / | / | -46.7
CCOC(=O)c1c(C)[nH]c(C(=O)OCC(=O)Nc2cc(Cl)ccc2OC)c1C | 2.5 | -1.9 | 77.7* | 2.8 | -1.4
CCOc1cc(/C=C2\CCCC(C(=O)C(F)(F)F)=C2O)ccc1O | -0.2 | -2.3 | 74.8* | 0.8 | 2.4
Cc1cc(C)cc(N=Cc2c(O)c3ccccc3oc2=O)c1 | 28.9 | 1.2 | 54.8 | 9.9 | -480.1
O=c1c(C=NN2CCOCC2)c(C(F)(F)F)[nH]n1-c1ccccc1 | / | / | / | / | 1.7
CCN1C(=O)C(CC(=O)Nc2ccc(OC)cc2)N(CCc2ccccc2)C1=S (stereo not drawn) | -1.0 | -0.6 | 7.8 | -0.6 | 5.4
Fc1cccc(-c2cc3nc(-c4ccccc4)cc(N4CCC5(CC4)OCCO5)n3n2)c1 | -0.4 | 4.9 | 30.6 | 4.8 | -143.9
O=C(CSc1nnc(-c2ccc(Cl)cc2)n1-c1ccc(Cl)cc1)NN=Cc1ccco1 | / | / | / | / | 2.0
O=c1c2c(nc3cc(-c4ccc(Br)cc4)[nH]n13)CCCC2 | -0.1 | -0.4 | 73.0* | 4.2 | -0.9
COc1ccc(-c2ccc(/C=C3/C(=N)N4C=CSC4=NC3=O)o2)c([N+](=O)[O-])c1 | / | -0.5 | 82.2* | / | 11.8
COc1ccc(C(=O)ON=C2C(=O)N(C)c3ccccc32)cc1 | / | / | / | / | 1.4
Cc1ccc(N(Cc2cc(=O)[nH]c3ccccc23)C(=O)c2ccco2)cc1 | 1.0 | -2.4 | 72.4* | -1.1 | -0.4
Cc1ccccc1NCC(=O)NN=Cc1c[nH]c2ccccc12 | / | / | / | / | 4.1
CC(=NNC(=O)COc1ccc(C)cc1[N+](=O)[O-])c1cccs1 | / | / | / | / | 1.8
COc1cccc(OCc2cc(C(=O)NC3CCOCC3)no2)c1 | 2.5 | -2.9 | / | 7.1 | 1.4
SMILES | UPR XBP1 act | Fh CTSL1 inh | CHOP inhibitor | UPR CHOP act | UCH37 inh
COc1ccc(CNC(=O)CC(C)=NNC(=O)COc2ccccc2)cc1 | / | / | / | / | 0.4
O=C(NC1CCCN(Cc2ccc(Cl)cc2)C1)c1c(F)ccc(F)c1F (stereo not drawn) | -7.1 | 64.1* | / | 0.8 | 4.3
CCCn1c(NN=C(C)/C=C/c2ccccc2)nc2c1c(=O)[nH]c(=O)n2C | / | / | / | / | -16.1
COc1ccc(-c2nc3ccccc3n2Cc2ccc(C)cc2)cc1 | -0.5 | -3.3 | -35.3 | 0.8 | 4.1
Cc1cc(C)n2nc(C(=O)NN=Cc3ccccc3Cl)nc2n1 | / | / | / | / | 4.2
COc1ccc(C=NNC(=O)c2ccco2)cc1Cn1nc(C)cc1C | / | / | / | / | 6.6
CC(C)=CCSc1nnc([C@@H](NC(=O)OC(C)(C)C)C(C)C)o1 | -0.6 | 36.5* | 12.7 | -1.9 | 4.8
CCOCCCNC(=O)C1(O)c2ccccc2NC(=O)N1c1ccc(Cl)c(Cl)c1 (stereo not drawn) | -0.1 | 0.9 | / | 0.9 | 0.3
c1ccc(-c2noc(CN3CCN(c4ccccc4)CC3)n2)cc1 | -0.6 | 0.1 | 85.8* | 0.9 | 2.0
CCCNS(=O)(=O)c1ccc(CCC(=O)Nc2cc(Cl)ccc2Oc2ccccc2)cc1 | / | / | 89.8* | / | 3.8
CCc1cc2ccc(C)cc2nc1SCC(=O)Nc1cc(C)on1 | -1.0 | 1.2 | 28.9 | 2.2 | 3.5
Cc1ccc(C(=O)Oc2cccc(-n3cnnn3)c2)cc1 | 2.8 | -2.3 | 23.9 | 6.9 | 1.1
CCOC(=O)N1CCN(c2cc(NCCC(=O)O)c3c4c(onc24)-c2ccccc2C3=O)CC1 | -1.9 | 21.3* | 12.3 | 0.8 | 26.8*
